High-throughput results: PubChem, The Scripps Research Institute Molecular Screening Center
Most compounds without a hit are left out; they make up all but 1.3% or so of the library.
Fam108B counter = mouse Fam108B serine hydrolase inhibitors, primary screen, counter-screen for RBBP9 inhibitor project, biochemical, fluorescence polarization | 300,000 tested, 0.33% active | recombinant Fam108B, FP-Rh probe fluorescence polarization | inhibition, % at 9.51 µM;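 active = inhibition above the screen mean inhibition plus 3 SD, computed separately per campaign, cut at about 18% in these data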;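 also: inhibitors lower polarization as less probe binds the enzyme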
PME-1 inh = PME-1 inhibitors via competitive probe labeling, primary screen, biochemical, fluorescence polarization, FP-Rh probe, HTS. recombinant PME-1. 320,000 tested, 0.53% active. inhibition, % at 5.9 µM. AID 2130, 2009;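 active = inhibition above the campaign mean of all compounds plus 3 SD, cut at about 26% in these data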;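 also: competitive labeling of PME-1 active site by serine hydrolase directed probe; 0% = PME-1 with DMSO and 100% = wells lacking PME-1 enzyme; inhibitors block probe labeling so polarization falls and inhibition rises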
PAD4 inh = human PAD4 inhibitors, primary screen, biochemical, fluorescence polarization, 1536-well format; recombinant PAD4, RCA probe fluorescence polarization; inhibition, % at 6.36 µM; AID 485272, 2010; 330,000 tested, 0.41% active; Protein-arginine deiminase type-4 (Homo sapiens), Q9UM07;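 active = percent inhibition above a cutoff equal to the mean of all tested compounds plus 3 SD, cut at about 15% in these data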;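 also: 0% = PAD4 with RCA probe and DMSO and 100% = probe without PAD4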
LYPLA1 inh = LYPLA1 inhibitors, primary screen, counter-screen for PME1 inhibitor project, biochemical, fluorescence polarization, FP-Rh probe ABPP; inhibition, % at 5.9 µM; AID 2174, 2009; 320,000 tested, 0.16% active; Acyl-protein thioesterase 1 (Homo sapiens), O75608; recombinant LYPLA1;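 active = inhibition above the mean of all tested compounds plus 3 SD, set per campaign, cut at about 14% in these data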;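 also: inhibitors block serine hydrolase probe labeling of LYPLA1 so polarization falls; 0% = enzyme with DMSO and 100% = wells lacking LYPLA1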
Target sequence (O75608 whole entry, looked up): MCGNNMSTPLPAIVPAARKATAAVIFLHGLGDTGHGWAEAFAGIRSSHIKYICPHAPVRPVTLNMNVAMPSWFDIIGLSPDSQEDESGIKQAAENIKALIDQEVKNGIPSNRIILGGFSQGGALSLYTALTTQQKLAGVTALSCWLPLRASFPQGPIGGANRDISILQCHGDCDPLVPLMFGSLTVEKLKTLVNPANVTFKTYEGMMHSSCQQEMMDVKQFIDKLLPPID
LYPLA2 inh = LYPLA2 inhibitors, primary screen, counter-screen for PME1 inhibitor project, biochemical, fluorescence polarization, FP-Rh probe ABPP; 320,000 tested, 0.38% active; AID 2177, 2009; recombinant LYPLA2; inhibition, % at 5.9 µM; Acyl-protein thioesterase 2 (Homo sapiens), O95372;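 active = inhibition above the screen-wide mean plus 3 SD, limit set per campaign, cut at about 26% in these data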;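 also: 0% = LYPLA2 with DMSO and 100% = wells lacking LYPLA2 enzyme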
Target sequence (O95372 whole entry, looked up): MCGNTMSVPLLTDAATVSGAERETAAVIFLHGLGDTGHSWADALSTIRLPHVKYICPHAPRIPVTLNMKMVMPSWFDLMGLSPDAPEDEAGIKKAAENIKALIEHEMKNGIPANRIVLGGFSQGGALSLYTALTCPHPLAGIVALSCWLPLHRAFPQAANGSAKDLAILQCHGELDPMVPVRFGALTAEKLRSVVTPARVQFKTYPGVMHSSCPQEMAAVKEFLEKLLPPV
RBBP9 inh = human RBBP9 inhibitors, primary screen, biochemical, fluorescence polarization, FP-Rh probe, HTS; Serine hydrolase RBBP9 (Homo sapiens), O75884; recombinant RBBP9; inhibition, % at 7.94 µM; 220,000 tested, 0.2% active; AID 1515, 2009;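 active = inhibition above the campaign mean of all tested compounds plus 3 SD, cut at about 14% in these data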;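 also: plate controls were DMSO wells with RBBP9 for no effect and wells lacking RBBP9 protein for full effect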
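System: RBBP9 protein | Quantity: 2.5 µM RBBP9 dispensing solution, before mixing | Reagent: FP-Rh probe, 375 nM dispensing solution | Timing: Enzyme-compound preincubation 30 min, then probe labeling 45 min, 25 °C | Measured by: Fluorescence polarization | Read-out: % inhibition | Replication: One well per compound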
PAD4 FP conf = human PAD4 inhibitors, confirmation, biochemical, fluorescence polarization; shares compounds with PAD4 inh; recombinant PAD4, RCA probe fluorescence polarization; inhibition, % at 6.36 µM; 1,200 tested, 28% active;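 active = mean inhibition across replicates above the hit cutoff set by the earlier primary screen, cut at about 15% in these data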;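 also: inhibitors block active-site labeling by the probe so polarization falls; 0% = PAD4 with probe and DMSO and 100% = probe without PAD4 enzyme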
An asterisk follows results filed as active.

For CC1=NN(c2ccc(C)cc2)C(=O)/C1=C\c1ccc(Br)s1 the results were Fam108B counter 11, PME-1 inh 5, PAD4 inh 21*, LYPLA1 inh -2, LYPLA2 inh -2, RBBP9 inh -5 and PAD4 FP conf 40*.
CN(C)c1nnnn1-c1ccc(OC(F)(F)F)cc1 was read as Fam108B counter 4, PME-1 inh 9, PAD4 inh 3, LYPLA1 inh -6, LYPLA2 inh -2 and RBBP9 inh -6.
For CC1CCC/C(=C\Nc2ccc(O)cc2)C1=O (stereo not drawn) the results were Fam108B counter -1, PME-1 inh 4, PAD4 inh 28*, LYPLA1 inh 4, LYPLA2 inh 12, RBBP9 inh 14* and PAD4 FP conf 9.
Cc1cccc(CN2CCN(c3nc4nonc4nc3NC3CC3)CC2)c1 was read as Fam108B counter 0, PME-1 inh -3, PAD4 inh 28*, LYPLA1 inh 3, LYPLA2 inh -1, RBBP9 inh -1 and PAD4 FP conf 6.
Screening CC(C)(C)c1nnc(N/N=C/c2cc(Br)ccc2O)n(N)c1=O returned Fam108B counter 8, PME-1 inh 14, PAD4 inh 0, LYPLA1 inh -2, LYPLA2 inh 6 and RBBP9 inh -7.
Screening CN(C)c1ccc(/C=N/NC(=O)Cn2nnc3ccccc32)cc1 returned Fam108B counter 5, PME-1 inh 1, PAD4 inh 15*, LYPLA1 inh 1, LYPLA2 inh 5, RBBP9 inh -15 and PAD4 FP conf -1.
CN1c2ccccc2-c2nc3ccccc3n2C1c1cccs1 (stereo not drawn) was read as Fam108B counter -2, PME-1 inh 0, PAD4 inh -2, LYPLA1 inh 0, LYPLA2 inh 3 and RBBP9 inh -3.
CCN(CC)C1=CC2=CC(=C(C#N)C#N)CCC2CC1 (stereo not drawn) was read as Fam108B counter 0, PME-1 inh 7, PAD4 inh 10, LYPLA1 inh 7, LYPLA2 inh 2 and RBBP9 inh -1.
`Cn1cnnc1SC/C(O)=C(\C#N)c1nc2ccccc2[nH]1` gave Fam108B counter 0, PME-1 inh 8, PAD4 inh 0, LYPLA1 inh 1, LYPLA2 inh 2 and RBBP9 inh -7.
C=CCOc1c(/C=N\NC(N)=O)cccc1OC was read as Fam108B counter -2, PME-1 inh 1, PAD4 inh -8, LYPLA1 inh -1, LYPLA2 inh -3 and RBBP9 inh 8.
Screening CCc1nnc(N/N=C/c2ccc(O)c(OC)c2)n1N returned Fam108B counter 4, PME-1 inh -2, PAD4 inh 38*, LYPLA1 inh 4, LYPLA2 inh 8 and PAD4 FP conf 2.
Screening O=C(O)CC/C(=N\NC(=O)CNC(=O)c1ccc(F)cc1)c1ccccc1 returned Fam108B counter 3, PME-1 inh -6, PAD4 inh 18*, LYPLA1 inh 1, LYPLA2 inh 2, RBBP9 inh -8 and PAD4 FP conf -6.
Screening NS(=O)(=O)c1ccc(NC(=S)NCc2ccc(Cl)cc2)cc1 returned Fam108B counter -3, PME-1 inh -5, PAD4 inh 20*, LYPLA1 inh -7, LYPLA2 inh -10, RBBP9 inh -10 and PAD4 FP conf 6.
CCCCCC(=O)N(Cc1ccccc1)c1c(N)n(CCOC)c(=O)[nH]c1=O was read as Fam108B counter 3, PME-1 inh -3, PAD4 inh 38*, LYPLA1 inh -3, LYPLA2 inh 2 and PAD4 FP conf 4.
